Measurements pooled from the literature.
Compare with care: the assays were run in different laboratories.

C[C@H]1C[C@H]2[C@@H]3CCC4=CC(=O)C=C[C@]4(C)[C@H]3C(=O)C[C@]2(C)[C@@]1(O)C(=O)CO — IC50 (HepaRG; reactive oxygen species; inhibitor; 16 h): 5270 nM
Cc1noc2c1-c1ccc(-c3cnn(C)c3)cc1C(c1ccc(Cl)cc1)=N[C@H]2CC(N)=O — IC50 (MP46; cell growth or viability; ATP luminescence; 72 h): 248 nM
FC(F)(F)c1ccc(-c2cc(CNc3cccc4cccnc34)on2)cc1 — IC50 (CAPAN-1; cell growth or viability; MTS; 72 h): 19900 nM
O=C(NO)c1ccc(Cn2cnc3c(Nc4ccc(Br)cc4F)ncnc32)cc1 — IC50 (THP-1; cell growth or viability; MTT; 72 h): 930 nM
Clc1ccc(-c2cc(CNc3cccc4cccnc34)on2)c(Cl)c1 — IC50 (CAPAN-1; cell growth or viability; MTS; 72 h): 14900 nM
CC(C)(C)c1cc(/C=C2\SC(N)=NC2=O)cc(C(C)(C)C)c1O — IC50 (HepaRG; reactive oxygen species; inhibitor; 16 h): 830 nM
O=C(CSc1nc2ccccc2s1)N/N=C/c1ccc(OCC(=O)Nc2cccc(Br)c2)cc1 — IC50 (CAPAN-1; cell growth or viability; MTS; 72 h): > 100000 nM
Nc1ccn([C@@H]2O[C@H](CO)[C@@H](O)C2(F)F)c(=O)n1 — IC50 (MP46; cell growth or viability; ATP luminescence; 72 h): 169 nM
CONC(=O)c1cccc2c1cc(C)n2-c1nc2c(c(NCc3ccccc3)n1)CCCN2 — IC50 (SW-620; cell growth or viability; 72 h): 2300 nM
O=c1cc(OCc2cc(-c3ccc(C(F)(F)F)cc3)no2)c2ccccc2o1 — IC50 (CAPAN-1; cell growth or viability; MTS; 72 h): > 100000 nM
Cc1cc2c(C(=O)O)cccc2n1-c1nc2c(c(NCc3ccccc3)n1)CCCN2 — IC50 (SW-620; cell growth or viability; 72 h): 2100 nM
N#Cc1ccc(-c2cc(CNc3cccc4cccnc34)on2)cc1 — IC50 (CAPAN-1; cell growth or viability; MTS; 72 h): 13100 nM
O=C(NO)c1ccc(Cn2cnc3c(Nc4ccc(Cl)cc4)ncnc32)cc1 — IC50 (THP-1; cell growth or viability; MTT; 72 h): 190 nM
N#Cc1ccc(-c2cc(COc3cc(C(F)(F)F)nc4ccccc34)on2)cc1 — IC50 (CAPAN-1; cell growth or viability; MTS; 72 h): 22500 nM
CC1(COc2ccc(CC3SC(=O)NC3=O)cc2)CCCCC1 (stereo not shown) — IC50 (HepaRG; reactive oxygen species; inhibitor; 16 h): 11100 nM
O=C(CSc1nc2ccccc2s1)N/N=C/c1ccc(OCC(=O)Nc2ccc([N+](=O)[O-])cc2)cc1 — IC50 (CAPAN-1; cell growth or viability; MTS; 72 h): 29400 nM
O=P1(C2CCCCC2)CCCCC1 — IC50 (SW-620; cell growth or viability; MTT; 72 h): 16100 nM
COc1nnc2ccc(N3CCC(c4ccc(OCCN5CCN(C)C(=O)[C@H]5C)cc4)CC3)nn12 — IC50 (MP46; cell growth or viability; ATP luminescence; 72 h): 68.3 nM
N/C(=N\O)c1ccc(-c2cc(CNc3cccc4cccnc34)on2)cc1 — IC50 (CAPAN-1; cell growth or viability; MTS; 72 h): 4700 nM
O=C(CSc1nc2ccccc2s1)N/N=C/c1ccc(OCC(=O)Nc2ccc(Br)cc2)cc1 — IC50 (CAPAN-1; cell growth or viability; MTS; 72 h): 10200 nM
O=c1cc(OCc2cc(-c3ccccn3)no2)c2ccccc2o1 — IC50 (CAPAN-1; cell growth or viability; MTS; 72 h): > 100000 nM
CC(C)(C)c1cnc(CSc2cnc(NC(=O)C3CCN(C(=O)CCCCCCCN4Cc5cc6c(cc5C4)C(=O)N(C4CCC(=O)NC4=O)C6=O)CC3)s2)o1 (stereo not shown) — IC50 (SJSA-1; cell growth or viability; MTT): 174 nM
Cc1[nH]c2ccccc2c1CCNCc1ccc(/C=C/C(=O)NO)cc1 — IC50 (MP46; cell growth or viability; ATP luminescence; 72 h): 27.7 nM
COc1ccc(Nc2ncnc3c2ncn3Cc2ccc(C(=O)Nc3ccccc3N)cc2)cc1 — IC50 (THP-1; cell growth or viability; MTT; 72 h): 930 nM
COc1ccc(N(C)c2nc(C)nc3ccccc23)cc1OCCCC(=O)NO — IC50 (MP46; cell growth or viability; ATP luminescence; 72 h): 94.8 nM
FC(F)(F)c1cc(OCc2cc(-c3ccccc3)no2)c2ccccc2n1 — IC50 (CAPAN-1; cell growth or viability; MTS; 72 h): 7400 nM
CC(=O)N1c2ccc(-c3ccc(C(=O)O)cc3)cc2[C@H](Nc2ccc(Cl)cc2)C[C@@H]1C — IC50 (MP46; cell growth or viability; ATP luminescence; 72 h): 104 nM
O=P1(c2ccccc2)CCCCC1 — IC50 (SW-620; cell growth or viability; MTT; 72 h): > 100000 nM
Cc1noc(C)c1-c1cc(C(O)(c2ccccn2)c2ccccn2)c2nc(C3CC3)[nH]c2c1 — IC50 (MP46; cell growth or viability; ATP luminescence; 72 h): 71.2 nM
c1ccc(Oc2ccc(Nc3c4c(nc5ccccc35)CCC4)cc2)cc1 — IC50 (THP-1; cell growth or viability; 72 h): 18300 nM
O=C(NO)c1ccc(Cn2cnc3c(Nc4cccc([N+](=O)[O-])c4)ncnc32)cc1 — IC50 (THP-1; cell growth or viability; MTT; 72 h): 530 nM
